Measured values gathered from unrelated publications.
Protocols differ between the studies behind these lines.
OfChi-h: Chitinase (OfChi-h, Ostrinia furnacalis, UniProt Q4AE59)
WDR5: WD repeat-containing protein 5 (WDR5, Homo sapiens, UniProt P61964)
HDAC7: Histone deacetylase 7 (HDAC7, Homo sapiens, UniProt Q8WUI4)
PRKCE: Protein kinase C epsilon type (PRKCE, Homo sapiens, UniProt Q02156)

Compound | target | assay | setting | quantity | result
CN(C)c1nc(NCc2cccc(C(F)(F)F)c2)c(/N=N/c2ccc(Cl)cc2)c(N(C)C)n1 | OfChi-h | enzyme activity, inhibitor, fluorescence | 1 µM | inhibition | 91.9%
C[C@@H]1CN(c2ccc(-c3cc(C(=O)NCCOCCOCCOCCOCCNC(=O)Cn4cc(-c5[nH]cc(C(=O)N[C@@H](CC(N)=O)c6ccc(F)c(Cl)c6)c5-c5ccc(Cl)cc5F)cn4)ccc3F)cc2NC(=O)c2c[nH]c(=O)cc2C(F)(F)F)C[C@H](C)N1C | WDR5 | thermal stability, DSF | 5.5 µM | ΔTm | 13.4 °C
COc1cc(-c2cncc3c2CN(C)Cc2cc(N4CCNCC4)ccc2-3)cc(OC)c1OC | Serine/threonine-protein kinase 35 (STK35, Homo sapiens, UniProt Q8TDR2) | enzyme activity, inhibitor | 1 µM | remaining activity | 111%
CC(C)Oc1ccc(S(=O)(=O)c2ccc(Oc3cc(OCC(N)=O)c(C(=O)C(Cl)Cl)cc3[N+](=O)[O-])cc2)cc1 | [Pyruvate dehydrogenase (acetyl-transferring)] kinase isozyme 3, mitochondrial (PDK3, Homo sapiens, UniProt Q15120) | enzyme activity, inhibitor, ATP luminescence | 10 µM | inhibition | 27.9%
CN(C)c1nc(NCc2ccc(OC(F)(F)F)cc2)c(/N=N/c2ccc(Cl)cc2)c(N(C)C)n1 | OfChi-h | enzyme activity, inhibitor, fluorescence | 1 µM | inhibition | 85%
O=C(NO)c1cc(F)cc(OS(=O)(=O)Oc2ccccc2)c1 | HDAC7 | enzyme activity, inhibitor, fluorescence | 10 µM | inhibition | 47%
O=C(Cn1cc(C=CC(=O)c2ccc(F)cc2)nn1)Nc1nc(-c2ccccc2)cs1 | 72 kDa type IV collagenase (MMP2, Homo sapiens, UniProt P08253) | enzyme activity, inhibitor | 0.5 µM | inhibition | 40.6%
O=C(NO)c1cncc(OS(=O)(=O)Oc2ccc(C(F)(F)F)cc2)c1 | HDAC7 | enzyme activity, inhibitor, fluorescence | 10 µM | inhibition | 49%
C=CC(=O)N1CCC(COCC(=O)N2CCN(c3nc(-c4cnc(N)nc4C(F)F)nc(N4CCOC[C@@H]4C)n3)CC2)CC1 | Epithelial discoidin domain-containing receptor 1 (DDR1, Homo sapiens, UniProt Q08345) | binding, competition with immobilised ligand | 1 µM | remaining binding | 99%
CNc1ncc2c(/C=C/C(=O)N3CCC(OC)CC3)nn(Cc3cccc(C(F)(F)F)c3)c2n1 | PRKCE | enzyme activity, inhibitor, radiometric | 1 µM | remaining activity | 99%
C[C@@H]1CN(c2ccc(-c3cc(C(=O)NCCOCCOCCOCCOCCNC(=O)/C=C/c4[nH]cc(C(=O)N[C@@H](CC(N)=O)c5ccc(F)c(Cl)c5)c4-c4ccc(Cl)cc4F)ccc3F)cc2NC(=O)c2c[nH]c(=O)cc2C(F)(F)F)C[C@H](C)N1C | WDR5 | thermal stability, DSF | 5.5 µM | ΔTm | 10.6 °C
O=C(O)CNc1cccc(CN(Cc2ccc(-n3cccn3)cc2)S(=O)(=O)c2cccnc2)n1 | Beta-2 adrenergic receptor (ADRB2, Homo sapiens, UniProt P07550) | ligand displacement, radioligand | 10 µM | inhibition | 12%
Cc1cc([C@@H](C)Nc2ccccc2C(=O)O)c2nc(N3CCC(F)(F)CC3)c(C#N)c(=O)n2c1 | PRKCE | binding, competition with immobilised ligand | 10 µM | remaining binding | 100%
